# In ChEMBL document CHEMBL3526099, “Metabolism of triethylenetetramine and 1,12-diamino-3,6,9-triazadodecane by the spermidine/spermine-N(1)-acetyltransferase and thialysine acetyltransferase” (Drug Metab Dispos, 2013):
# Columns and labels:
# [1] = biological target: T1, Diamine acetyltransferase 1 (Homo sapiens, UniProt P21673); experiment: Drug level in human HepG2 cells assessed as SSAT1-mediated compound formation treated with SpmTrien at 100 uM for 24 hrs; assay type: ADME, cell-based; settings: hepg2, 24 h
# Target sequence in this assay (P21673 whole entry): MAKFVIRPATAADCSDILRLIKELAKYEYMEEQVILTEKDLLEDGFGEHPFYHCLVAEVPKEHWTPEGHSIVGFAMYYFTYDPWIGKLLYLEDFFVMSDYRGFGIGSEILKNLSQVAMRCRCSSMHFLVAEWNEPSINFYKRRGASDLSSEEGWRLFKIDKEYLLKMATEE
# [2] = biological target: T2, Thialysine N-epsilon-acetyltransferase (Homo sapiens, UniProt Q96F10); experiment: Drug level in human HepG2 cells assessed as SSAT2-mediated compound formation treated with TETA at 1 mM for 24 hrs; assay type: ADME, cell-based; settings: hepg2, 24 h, 1000 µM
# T2 sequence (Q96F10 whole entry): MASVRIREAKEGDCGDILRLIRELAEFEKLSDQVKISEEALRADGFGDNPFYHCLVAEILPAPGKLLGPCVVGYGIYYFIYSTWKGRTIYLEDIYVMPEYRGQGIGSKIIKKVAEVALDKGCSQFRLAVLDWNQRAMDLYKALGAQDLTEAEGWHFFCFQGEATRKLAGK
# [3] = Drug metabolism in SSAT1-knockout mouse primary hepatocytes at 100 uM for 4 hrs; assay type: ADME, cell-based, Hepatocyte
# Outline: (§1)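 Hepatocytes from SSAT1-KO or wild-type mouse liver were isolated by collagenase perfusion and plated on collagen I in William's E with dexamethasone, FBS and insulin. They were reverse-transfected with control or SSAT2 siRNA (100 nM) for 2 d, then exposed to 1 mM TETA or 100 µM SpmTrien for 4 h. Intracellular metabolites were measured. Means ± SD, n=3.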
# HepG2 = experiment: Drug metabolism in human HepG2 cells at 100 uM for 24 hrs in presence of SSAT1 shRNA; assay type: ADME, cell-based; settings: hepg2, 24 h
# Outline: (§2)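 HepG2 cells were transduced with control, SSAT1 or SSAT2 shRNA lentiviral particles and stable clones selected with puromycin (5 µg/ml) for one week. Cells were plated overnight, then incubated 24 h with 1 mM TETA or 100 µM SpmTrien. Intracellular metabolites were measured. Means ± SD, n=3.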
# [4] = biological target: T1, Diamine acetyltransferase 1; experiment: Drug metabolism in human HepG2 cells assessed as SSAT1-mediated (N1-acetyl)-1,12-diamino-3,6,9-triazadodecane formation at 100 uM for 24 hrs; assay type: ADME, cell-based; settings: hepg2, 24 h
# Target sequence in this assay (P21673 whole entry): as the sequence (P21673 whole entry) above
# [5] = biological target: T1, Diamine acetyltransferase 1; experiment: Drug metabolism in human HepG2 cells assessed as SSAT1-mediated (N1-acetyl)-spermidine formation at 100 uM for 24 hrs; assay type: ADME, cell-based; settings: hepg2, 24 h
# Target sequence in this assay (P21673 whole entry): as above
# [6] = biological target: T3, Diamine acetyltransferase 1 (Mus musculus, UniProt P48026); experiment: Drug metabolism in mouse primary hepatocytes assessed as SSAT1-mediated (N1-acetyl)-1,12-diamino-3,6,9-triazadodecane formation at 100 uM for 4 hrs in presence of SSAT2 siRNA; assay type: ADME, cell-based, Hepatocyte; outline: as §1
# T3 sequence (P48026 whole entry): as the sequence (P21673 whole entry) above, with V5K, A12S, E32D, L42Q, R119K, T169A counted along it
# [7] = biological target: T1, Diamine acetyltransferase 1; experiment: Drug metabolism in human HepG2 cells assessed as SSAT1-mediated (N1-acetyl)-spermine formation at 100 uM for 24 hrs; assay type: ADME, cell-based; settings: hepg2, 24 h
# Target sequence in this assay (P21673 whole entry): as the sequence (P21673 whole entry) above
# [8] = biological target: T1, Diamine acetyltransferase 1; experiment: Drug metabolism in human HepG2 cells assessed as SSAT1-mediated (N1-acetyl)-1,12-diamino-3,6,9-triazadodecane formation at 100 uM for 24 hrs in presence of SSAT2 shRNA; assay type: ADME, cell-based; settings: hepg2, 24 h; outline: as §2
# Target sequence in this assay (P21673 whole entry): as above
# [9] = biological target: T1, Diamine acetyltransferase 1; experiment: Drug level in human HepG2 cells assessed as SSAT1-mediated compound formation treated with SpmTrien at 100 uM for 24 hrs pretreated with 50 uM DENSpm for 24 hrs; assay type: ADME, cell-based; settings: hepg2, 24 h
# Outline: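 HepG2 cells were pretreated for 24 h with 50 µM DENSpm or medium alone, washed, then incubated for 24 h with 1 mM TETA or 100 µM SpmTrien. Intracellular metabolites were measured from cell lysates. Means ± SD, n=3.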
# Target sequence in this assay (P21673 whole entry): as above
# [10] = biological target: T3, Diamine acetyltransferase 1; experiment: Drug level in mouse primary hepatocytes assessed as SSAT1-mediated compound formation per ug DNA treated with SpmTrien at 100 uM for 4 hrs
# [11] = biological target: T3, Diamine acetyltransferase 1; experiment: Drug level in mouse primary hepatocytes assessed as SSAT1-mediated compound formation treated with 100 uM SpmTrien for 4 hrs in presence of SSAT2 siRNA; assay type: ADME, cell-based, Hepatocyte; outline: as §1
# [12] = biological target: T2, Thialysine N-epsilon-acetyltransferase; experiment: Activity of human recombinant SSAT2 assessed as compound formation treated with 1 mM SpmTrien for 50 mins by HPLC analysis; assay type: ADME
# Outline: (§3)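 SpmTrien (1 mM) incubated with 50-100 ng human recombinant enzyme for 10-50 min at 37 °C in 100 mM Tris-HCl pH 7.8 containing 1 mM acetyl-CoA and 1 mM DTT. The reaction was stopped with sulphosalicylic acid containing diaminoheptane as internal standard, and acetylated products were quantified by HPLC.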
# [13] = biological target: T1, Diamine acetyltransferase 1; experiment: Drug level in human HepG2 cells assessed as SSAT1-mediated compound formation per ug DNA treated with Spm Trien at 100 uM for 24 hrs; assay type: ADME, cell-based; settings: hepg2, 24 h
# [14] = biological target: T1, Diamine acetyltransferase 1; experiment: Activity of human recombinant SSAT1 assessed as compound formation treated with 1 mM SpmTrien for 50 mins by HPLC analysis; assay type: ADME; outline: as §3
# [15] = biological target: T1, Diamine acetyltransferase 1; experiment: Drug level in human HepG2 cells assessed as SSAT1-mediated compound formation treated with SpmTrien at 100 uM for 24 hrs in presence of SSAT2 shRNA; assay type: ADME, cell-based; settings: hepg2, 24 h; outline: as §2
# [16] = biological target: T1, Diamine acetyltransferase 1; experiment: Drug level in human HepG2 cells assessed as SSAT1-mediated compound formation treated with TETA at 1 mM for 24 hrs pretreated with 50 uM DENSpm for 24 hrs; settings: hepg2, 24 h, 1000 µM
# Target sequence in this assay (P21673 whole entry, looked up): as the sequence (P21673 whole entry) above
# [17] = biological target: Thialysine N-epsilon-acetyltransferase (Mus musculus, UniProt Q6P8J2); experiment: Drug level in mouse primary hepatocytes assessed as SSAT2-mediated compound formation per ug DNA treated with TETA at 1 mM for 4 hrs; settings: 1000 µM
# Chain of Thialysine N-epsilon-acetyltransferase (Mus musculus, UniProt Q6P8J2) (Q6P8J2 whole entry): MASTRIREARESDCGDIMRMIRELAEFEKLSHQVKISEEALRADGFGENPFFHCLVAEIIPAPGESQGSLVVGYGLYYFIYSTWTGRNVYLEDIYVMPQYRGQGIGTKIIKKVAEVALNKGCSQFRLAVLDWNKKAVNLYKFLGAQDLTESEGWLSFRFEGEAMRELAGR
# [18] = biological target: T2, Thialysine N-epsilon-acetyltransferase; experiment: Drug level in human HepG2 cells assessed as SSAT2-mediated compound formation per ug DNA treated with TETA at 1 mM for 24 hrs; assay type: ADME, cell-based; settings: hepg2, 24 h, 1000 µM
# [19] = biological target: T2, Thialysine N-epsilon-acetyltransferase; experiment: Drug level in human HepG2 cells assessed as SSAT2-mediated compound formation treated with TETA at 1 mM for 24 hrs in presence of SSAT1 shRNA; assay type: ADME, cell-based; settings: hepg2, 24 h, 1000 µM; outline: as §2
structure (smiles),measurement,setting,value
CC(=O)NCCCNCCCCNCCCN,Drug metabolism,[1],metabolite_detected
same,Drug metabolism,[2],metabolite_detected
CC(=O)NCCCNCCCCN,Drug metabolism,[1],metabolite_detected
same,Drug metabolism,[2],metabolite_detected
NCCCNCCNCCNCCN,Drug metabolism,[3],metabolite_not_detected
same,Drug metabolism,HepG2,metabolite_not_detected
same,Drug metabolism,[4],metabolite_detected
same,Drug metabolism,[5],metabolite_detected
same,Drug metabolism,[6],metabolite_detected
same,Drug metabolism,[7],metabolite_detected
same,Drug metabolism,[8],metabolite_detected
CC(=O)NCCNCCNCCNCCCN,Drug metabolism,[9],metabolite_detected
same,Drug metabolism,[10],3.4 pmol/h
same,Drug metabolism,[11],metabolite_detected
same,Drug metabolism,[12],0.65 nmol
same,Drug metabolism,[13],0.8 pmol/h
same,Drug metabolism,[14],12.8 nmol
same,Drug metabolism,[1],metabolite_detected
same,Drug metabolism,[15],metabolite_detected
CC(=O)NCCCNCCNCCNCCN,Drug metabolism,[9],metabolite_detected
same,Drug metabolism,[12],1.1 nmol
same,Drug metabolism,[14],4.2 nmol
CC(=O)NCCNCCNCCN,Drug metabolism,[16],metabolite_detected
same,Drug metabolism,[17],40 pmol/h
same,Drug metabolism,[18],10 pmol/h
same,Drug metabolism,[19],metabolite_detected
same,Drug metabolism,[2],metabolite_detected
